Source: PubChem
Most compounds without a hit are left out; they make up all but 2.3% or so of the library.
ADAM10 inh: human ADAM10 inhibitors, primary screen, biochemical, QFRET, HTS; Disintegrin and metalloproteinase domain-containing protein 10 (Homo sapiens), O14672; 370,000 tested, 0.62% active; inhibition, % at 7 µM; recombinant ADAM10, EDANS/DABCYL FRET peptide cleavage, 3 h;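 active = inhibition above a per-campaign cutoff equal to the mean of compounds falling between control-based bounds plus 3 SD, cut at about 20% in these data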;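 also: 0% = DMSO wells while the 100% control is not disclosed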
Target sequence (O14672 214-748 limits assumed): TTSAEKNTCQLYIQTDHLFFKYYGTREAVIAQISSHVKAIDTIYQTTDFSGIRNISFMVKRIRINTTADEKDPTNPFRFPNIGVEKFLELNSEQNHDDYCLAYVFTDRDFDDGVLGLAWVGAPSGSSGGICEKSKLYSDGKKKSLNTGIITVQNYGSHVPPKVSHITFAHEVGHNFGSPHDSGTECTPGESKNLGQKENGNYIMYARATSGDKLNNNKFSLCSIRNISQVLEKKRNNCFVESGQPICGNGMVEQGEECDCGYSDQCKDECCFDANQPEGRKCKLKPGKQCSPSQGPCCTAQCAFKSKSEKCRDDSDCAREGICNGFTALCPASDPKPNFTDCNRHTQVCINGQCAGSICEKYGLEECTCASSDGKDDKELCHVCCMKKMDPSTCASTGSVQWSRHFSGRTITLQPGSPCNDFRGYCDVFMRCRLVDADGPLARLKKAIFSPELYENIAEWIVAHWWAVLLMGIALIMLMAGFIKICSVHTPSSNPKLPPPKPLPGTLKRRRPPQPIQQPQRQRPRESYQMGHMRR
DDE Tn6 FP inh: inhibitors of Tn6 peptide binding to fibrin DD(E), primary screen, biochemical, fluorescence polarization, human fibrin, Tn6 probe. 370,000 tested, 0.21% active. inhibition, % at 8.3 µM. AID 720509, 2013. Fibrinogen beta chain (Homo sapiens), P02675. Fibrin DD(E) TRITC-Tn6 fluorescence polarization displacement;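 active = inhibition above a per-campaign cutoff: mean of compounds within control limits plus 3 SD, cut at about 15% in these data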;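 also: 0% = median of all compound wells on the plate and 100% = blocking peptide control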
PLCg1 inh: PLC-gamma1 enzyme inhibitors, primary screen, biochemical, fluorescence, purified enzyme; fluorogenic substrate; inhibition, % at 12.2 µM; 370,000 tested, 0.84% active; AID 720700, 2013; in the data active = inhibition above about 9.5%
Tn7 DDE FP: inhibitors of Tn7 peptide binding to fibrin DD(E), primary screen, biochemical, fluorescence polarization, human fibrin, Tn7 probe; AID 720508, 2013; 370,000 tested, 0.13% active; inhibition, % at 8.3 µM; Fibrinogen beta chain (Homo sapiens), P02675; FP displacement of FITC-Tn7 peptide from fibrin DD(E); 0% = median of compound wells per plate;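 active = inhibition above the mean of compounds falling within the control limits plus 3 SD of them, cut at about 14% in these data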;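 also: 0% = plate median of compound wells and 100% = 10 µM Aha-Tn7 peptide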
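Test system – human fibrin DD(E) · Times – 10 min preincubation, 3 h with tracer, room temperature · Detection – fluorescence polarization of the labelled Tn7 tracer · Measure – percent inhibition normalized to high-control wells · Benchmarks – high control wells with 10 µM unlabelled Aha-Tn7 peptide (full inhibition) · Repeats – singlicate testing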
ADAM17 inh: ADAM17 inhibitors, primary screen, biochemical, QFRET | 370,000 tested, 0.83% active | inhibition, % at 6.95 µM | Disintegrin and metalloproteinase domain-containing protein 17 (Homo sapiens), P78536 | recombinant ADAM17, EDANS/DABCYL FRET peptide cleavage;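 active = inhibition above the mean of compounds lying between control limits plus 3 SD, set per campaign, cut at about 8.5% in these data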;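 also: 0% = DMSO-only wells as the low control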
PLC-beta3 inh: human PLC-beta3 inhibitors, primary screen, biochemical, fluorescence. 1-phosphatidylinositol 4,5-bisphosphate phosphodiesterase beta-3 (Homo sapiens), Q01970. Purified PLC-beta3, fluorogenic substrate. inhibition, % at 12.2 µM. 370,000 tested, 0.18% active. AID 720704, 2013;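 also: 0% = median of compound wells on plate and 100% = full blocker control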
PLCg1 ctr: PLC-gamma1 enzyme inhibitors, counter-screen for PLC-beta3 inhibitor project, biochemical, fluorescence. purified PLC-gamma1, fluorogenic substrate. AID 743258, 2014. 3,300 tested, 3.1% active. shares compounds with PLCg1 inh. inhibition, % at 12.3 µM; in the data active = inhibition above about 9.5%
PLCb3 confirm: PLC-beta3 inhibitor confirmation, biochemical, fluorescence, purified enzyme; shares compounds with PLCg1 inh; fluorogenic substrate fluorescence; inhibition, % at 12.3 µM; 3,300 tested, 1% active; AID 743261, 2014
The depositor's hits bear a star; . = not tested or not shown. Rule as the data show it, unless noted: active = inhibition above about 11%; inactive = the rest.

SMILES	ADAM10 inh	DDE Tn6 FP inh	PLCg1 inh	Tn7 DDE FP	ADAM17 inh	PLC-beta3 inh	PLCg1 ctr	PLCb3 confirm
COc1ccc(OC)c(C(c2nnnn2Cc2ccco2)N2CCN(C)CC2)c1 (centres undefined)	7	-6	7	-3	0	-1	.	.
CSc1ccccc1NC(=O)Nc1ccc(F)c(Cl)c1	15	-2	2	0	3	7	.	.
CCOc1ccc(/C=C2\CCC(C3CCCC3)C2=O)cc1 (centres undefined)	2	-4	9.9*	1	-6	-6	-8	-5
O=C(COC(=O)COc1ccccc1[N+](=O)[O-])NCc1ccc2c(c1)OCO2	9	0	13*	-10	5	8	-5	0
CN1C(=O)C(c2cn(C)c3ccccc23)(c2cn(C)c3ccccc23)c2cc(F)ccc21	-4	-2	2	-2	0	-1	.	.
CCN(Cc1ccccc1)C(=O)C1C2C=CC3(CN(Cc4ccccc4)C(=O)C13)O2 (centres undefined)	0	4	3	1	1	0	.	.
C=CCSC1=N/C(=C\c2cc(OCC)c(OC(C)=O)c([N+](=O)[O-])c2)C(=O)S1	13	-9	12*	-9	5	5	2	-1
CCOc1ccc(-n2nnnc2SCC(=O)Nc2cccc(O)c2)cc1	10	-1	13*	-3	5	4	-3	-3
Cc1ccc2c(c1)S/C(=C\c1cccc[n+]1C)N2CCO	8	-5	1	3	-2	-6	.	.
CC(OC(=O)c1ccc2c(c1)OCO2)C(=O)NC1CCCCC1 (centres undefined)	-3	-1	11*	3	2	2	-7	-2
O=C(CCS(=O)(=O)c1ccccc1)N1CCCc2ccccc21	-11	-1	0	2	-1	-8	.	.
O=C(CSc1ccc(F)cc1)NC(=O)NCc1ccccc1	7	7	10*	2	0	1	0	-4
COc1ccc(OC[C@@H](O)CN2CCC(C(O)(c3ccccc3)c3ccccc3)CC2)cc1	1	-2	6	2	7	9	.	.
COc1ccccc1CNC(=O)CCc1ccccc1	9	-2	10*	-7	5	0	4	0
O=C(NCCc1ccccc1F)c1ccc2c(c1)ncn2C1CCCCC1	-6	4	-2	3	1	-2	.	.
O=C(OCc1cn(Cc2ccccc2)nn1)N1CCCC1	5	-8	3	-2	2	3	.	.
CC1C(c2ccccc2)OCCN1C(=S)NC(=O)c1ccccc1 (centres undefined)	-7	-3	1	-2	4	15*	-6	-1
S=C(Nc1ccccc1I)OC1CCC12CCC(c1ccccc1)CC2 (centres undefined)	7	2	7	-9	4	4	.	.
COC(=O)[C@]12C[C@H](CC(=O)N3CCCCC3)C(=O)N(Cc3ccccc3)C1=C[C@H](C(C)C)O[C@@H]2C1CC1	2	-1	8	-11	7	13*	-5	-3
CCn1c(N2CCC(C)CC2)nc2c1c(=O)n(C)c(=O)n2C	-8	-1	12*	0	-4	-2	0	1
CCOC(=O)c1ncn2c1C(=O)OC2(C)C	13	0	15*	0	4	6	-1	2
Cn1nc(-c2ccccn2)nc2c(=O)n(C)c(=O)nc1-2	-6	4	51*	5	-6	-9	32*	-12
O=C(O)c1cccc(Nc2cc(Cl)c3nonc3c2[N+](=O)[O-])c1	10	-2	13*	-2	5	3	-1	2
Cc1ccc(-c2cc(C(=O)NN=Cc3ccc(-c4ccccc4)cc3)[nH]n2)cc1	-4	1	0	-6	0	-2	.	.
COc1ccc([C@H]2CC(=O)C=C(c3ccc(F)cc3OCc3ccccc3)C2)cc1	3	-1	2	3	-2	4	.	.
SMILES	ADAM10 inh	DDE Tn6 FP inh	PLCg1 inh	Tn7 DDE FP	ADAM17 inh	PLC-beta3 inh	PLCg1 ctr	PLCb3 confirm
Cc1ccc(NC(=O)OC2CCC23CCCCC3)cc1 (centres undefined)	-5	4	0	-1	1	0	.	.
COc1ccc(C(=O)Nc2cccc([N+](=O)[O-])c2)cc1Br	5	-6	1	-4	6	11*	5	0
CC(C)(C)OC(=O)N1CCN(C(=O)c2[nH]cnc2C(=O)Nc2cccc(Cl)c2)CC1	2	-2	9.7*	1	-2	1	-5	-3
CCCC(=O)OC12CCCN(C1)/C(=C/c1ccccc1)C2 (centres undefined)	-8	-3	0	-5	0	-5	.	.
COc1cccc(CNC(=O)[C@@H]2CCCN2C(=O)[C@H]2CCCCN2)c1	-1	1	18*	1	7	7	-4	-1
Cc1ccc(N2CC(C(=O)NCc3cccnc3)CC2=O)cc1 (centres undefined)	3	-4	0	4	-2	-4	.	.
CCOC(=O)COc1ccc(S(=O)(=O)N2CCN(c3ccc(OC)cc3)CC2)cc1	3	0	9.5*	1	-5	-2	1	2
Cc1ccc(-c2nn(-c3ccccc3)cc2C(=O)Nc2ccc(C)c(S(=O)(=O)N3CCOCC3)c2)cc1	10	-18	9.6*	-3	4	4	-5	-9
CC(COc1ccc(CC#N)cc1)CN1CCC(C(O)(c2ccccc2)c2ccccc2)CC1 (centres undefined)	12	-2	7	-5	8	8	.	.
